Reference: ChEMBL document CHEMBL5376017, “Glucosamine substituted sulfonylureas: IRS-PI3K-PKC-AKT-GLUT4 insulin signalling pathway intriguing agent” (RSC Med Chem, 2024)
Calls of active or inactive are those of the source. The calls are words filed in the database; no cut-off is given here.

Tests used:
L6 [1] = assay: Upregulation of PKB/AKT2 expression in insulin resistant myotube differentiated rat L6 cells incubated for 24 hrs by qRT-PCR analysis; assay type: functional, cell-based
How it was run: (§1)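 L6 myoblasts differentiated to myotubes in DMEM with 2% horse serum for 7 days, 2 × 10^4 cells per well. Insulin resistance induced in three steps: 25 mM glucose plus insulin for 24 h, then 5 mM glucose without insulin for 5 h, then insulin for 30 min. Compounds in DMEM with 2% inactivated FBS for 24 h. qPCR normalized to geometric mean of β-actin and γ-actin. Mean ± SEM, one-way ANOVA with Duncan test.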

Soleus muscle [2] = assay: Upregulation of GLUT4 expression in insulin resistant Sprague-Dawley rat soleus muscle incubated for 24 hrs by qRT-PCR analysis; assay type: functional, tissue-based
How it was run: (§2)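 Isolated rat soleus muscle in gassed (95% O2–5% CO2) Krebs–Henseleit buffer. Insulin resistance induced in four steps: KHB with 0.1% BSA and 1 mM pyruvate for 24 h at 37 °C, then high glucose/insulin for 24 h, then 25 mM glucose for 5 h, then insulin for 30 min. Tissue then exposed in KHB for 24 h. qPCR normalized to β-/γ-actin geometric mean. Mean ± SEM, ANOVA/Duncan.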

L6 [3] = assay: Downregulation of PKC-alpha expression in insulin resistant myotube differentiated rat L6 cells incubated for 24 hrs by qRT-PCR analysis; assay type: functional, cell-based; how it was run: as §1
L6 [4] = assay: Upregulation of IRS-1 expression in insulin resistant myotube differentiated rat L6 cells incubated for 24 hrs by qRT-PCR analysis; assay type: functional, cell-based; how it was run: as §1
Soleus muscle [5] = assay: Downregulation of PKC-alpha expression in insulin resistant Sprague-Dawley rat soleus muscle incubated for 24 hrs by qRT-PCR analysis; assay type: functional, tissue-based; how it was run: as §2
Soleus muscle [6] = assay: Upregulation of PI3K expression in insulin resistant Sprague-Dawley rat soleus muscle incubated for 24 hrs by qRT-PCR analysis; assay type: functional, tissue-based; how it was run: as §2
L6 [7] = assay: Upregulation of PI3K expression in insulin resistant myotube differentiated rat L6 cells at 1 to 2 uM incubated for 24 hrs by qRT-PCR analysis; assay type: functional, cell-based; settings: dose 1-2 µM; how it was run: as §1
[8] = Cytotoxicity against rat L6 cells assessed as cell viability at 50 to 250 uM incubated for 24 hrs by MTT assay relative to control; assay type: toxicity, cell-based; settings: dose 50-250 µM, read-out: Activity
How it was run: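 Rat L6 myoblasts, 2 × 10^4 cells per mL, allowed to attach, then exposed for 24 h to five concentrations (50–250 μM) from DMSO stocks; 0.1% DMSO as negative control. MTT at 0.5 mg mL−1 added for 4 h, formazan dissolved in DMSO, absorbance read at 570 nm. Viability calculated against control. Triplicate wells, three independent experiments.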

L6 [9] = assay: Upregulation of IRS-1 expression in insulin resistant myotube differentiated rat L6 cells at 1 to 2 uM incubated for 24 hrs by qRT-PCR analysis; assay type: functional, cell-based; settings: dose 1-2 µM; how it was run: as §1
Soleus muscle [10] = assay: Upregulation of IRS-1 expression in insulin resistant Sprague-Dawley rat soleus muscle at 1 to 2 uM incubated for 24 hrs by qRT-PCR analysis; assay type: functional, tissue-based; settings: dose 1-2 µM; how it was run: as §2
L6 [11] = assay: Upregulation of PKB/AKT2 expression in insulin resistant myotube differentiated rat L6 cells at 2 uM incubated for 24 hrs by qRT-PCR analysis; assay type: functional, cell-based; how it was run: as §1
Soleus muscle [12] = assay: Upregulation of PI3K expression in insulin resistant Sprague-Dawley rat soleus muscle at 1 to 2 uM incubated for 24 hrs by qRT-PCR analysis; assay type: functional, tissue-based; settings: dose 1-2 µM; how it was run: as §2
L6 [13] = assay: Upregulation of GLUT4 expression in insulin resistant myotube differentiated rat L6 cells at 1 to 2 uM incubated for 24 hrs by qRT-PCR analysis; assay type: functional, cell-based; settings: dose 1-2 µM; how it was run: as §1
Soleus muscle [14] = assay: Upregulation of GLUT4 expression in insulin resistant Sprague-Dawley rat soleus muscle at 1 to 2 uM incubated for 24 hrs by qRT-PCR analysis; assay type: functional, tissue-based; settings: dose 1-2 µM; how it was run: as §2
Soleus muscle [15] = assay: Upregulation of PKB/AKT2 insulin resistant Sprague-Dawley rat soleus muscle at 2 uM incubated for 24 hrs by qRT-PCR analysis; assay type: functional, tissue-based; how it was run: as §2
Soleus muscle [16] = assay: Downregulation of PKC-alpha expression in insulin resistant Sprague-Dawley rat soleus muscle at 1 to 2 uM incubated for 24 hrs by qRT-PCR analysis; assay type: functional, tissue-based; settings: dose 1-2 µM; how it was run: as §2
L6 [17] = assay: Downregulation of PKC-alpha expression in insulin resistant myotube differentiated rat L6 cells at 1 to 2 uM incubated for 24 hrs by qRT-PCR analysis; assay type: functional, cell-based; settings: dose 1-2 µM; how it was run: as §1
L6 [18] = assay: Upregulation of GLUT4 expression in insulin resistant myotube differentiated rat L6 cells incubated for 24 hrs by qRT-PCR analysis; assay type: functional, cell-based; how it was run: as §1

Structure (SMILES)	Activity (L6 [1])	Activity (Soleus muscle [2])	Activity (L6 [3])	Activity (L6 [4])	Activity (Soleus muscle [5])	Activity (Soleus muscle [6])	Activity (L6 [7])	viability at 24 h, up to 250 µM [8]	Activity (L6 [9])	Activity (Soleus muscle [10])	Activity (L6 [11])	Activity (Soleus muscle [12])	Activity (L6 [13])	Activity (Soleus muscle [14])	Activity (Soleus muscle [15])	Activity (Soleus muscle [16])	Activity (L6 [17])	Activity (L6 [18])
CCC1=C(C)CN(C(=O)NCCc2ccc(S(=O)(=O)NC(=O)N[C@H]3CC[C@H](C)CC3)cc2)C1=O	Active	Active	Active	Active	Active	Active	–	–	–	–	–	–	–	–	–	–	–	–
CC(=O)OC[C@H]1OC(OC(C)=O)[C@H](NC(=O)NS(=O)(=O)c2ccccc2)[C@@H](OC(C)=O)[C@@H]1OC(C)=O (some centres undefined)	–	–	–	–	–	–	Active	50%	Active	Active	Active	Active	Active	Active	Active	Active	Active	–
CC(=O)OC[C@H]1OC(OC(C)=O)[C@H](NC(=O)NS(=O)(=O)c2ccc(C)cc2)[C@@H](OC(C)=O)[C@@H]1OC(C)=O (some centres undefined)	–	–	–	–	–	–	Active	50%	Active	Active	Active	Active	Active	Active	Active	Active	Active	–
CC(=O)OC[C@H]1OC(OC(C)=O)[C@H](NC(=O)NS(=O)(=O)c2ccc(Cl)cc2)[C@@H](OC(C)=O)[C@@H]1OC(C)=O (some centres undefined)	–	–	–	–	–	–	Active	50%	Active	Active	Active	Active	Active	Active	Active	Active	Active	–
O=C(N[C@H]1C(O)O[C@H](CO)[C@@H](O)[C@@H]1O)NS(=O)(=O)c1ccccc1 (some centres undefined)	–	–	–	–	–	–	Active	< 50%	Active	Active	Active	Active	Active	Active	Active	Active	Active	–
O=C(N[C@H]1C(O)O[C@H](CO)[C@@H](O)[C@@H]1O)NS(=O)(=O)c1ccc(Cl)cc1 (some centres undefined)	–	–	–	–	–	–	Active	50%	Active	Active	Active	Active	Active	Active	Active	Active	Active	–
Cc1ccc(S(=O)(=O)NC(=O)N[C@H]2C(O)O[C@H](CO)[C@@H](O)[C@@H]2O)cc1 (some centres undefined)	–	–	–	–	–	–	Active	50%	Active	Active	Active	Active	Active	Active	Active	Active	Active	–
CN(C)C(=N)NC(=N)N	Active	Active	Active	Active	Active	Active	–	–	–	–	–	–	–	–	–	–	–	Active
